Data: ChEMBL document CHEMBL4732187, “Tetrahydroindazole inhibitors of CDK2/cyclin complexes” (Eur J Med Chem, 2021)
Active and inactive are the calls of the source. The calls are words filed in the database; no cut-off is given here.

Assays:
[1] = Permeability across apical to basolateral side in MDCK cells assessed as drug recovery at 1 uM after 2 hrs by LC-MS/MS analysis; format: ADME, cell-based, Canis lupus familiaris; details: dog
How it was run: (§1)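 MDCK monolayers were washed twice with pre-warmed HBSS (10 mM HEPES, pH 7.4) and equilibrated for 30 min at 37 °C. Compound at 1 μM in HBSS (0.5% DMSO final) was added to the apical or the basolateral donor side. After 2 h at 37 °C, donor and receiver samples were quenched in cold methanol with internal standards and analysed by LC-MS/MS. Runs were in duplicate; 100 μM Lucifer Yellow checked monolayer integrity.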

[2] = Permeability across basolateral to apical side in MDCK cells at 1 uM after 2 hrs by LC-MS/MS analysis; format: ADME, cell-based, Canis lupus familiaris; details: dog; how it was run: as §1
CDK2/Cyclin A2 = CDK2/Cyclin A2 (Homo sapiens, UniProt P24941); test: Inhibition of human N-terminal GST-tagged CDK2 (1 to 298 residues)/Cyclin A (174 to 432 residues) expressed in Escherichia coli Turner (DE3) cells assessed as reduction in ADP formation using PKTPKKAKKL as substrate by resorufin dye based fluorescence assay
CDK2/Cyclin A1 = CDK2/Cyclin A1 (Homo sapiens, UniProt P24941); test: Inhibition of CDK2/Cyclin A1 (unknown origin) using histone H1 as substrate preincubated for 20 mins followed by 33P-ATP addition and measured after 2 hrs by filter binding method; format: protein-complex assay
[3] = target: Cyclin-dependent kinase 2/cyclin E1 (Homo sapiens, UniProt P24941); test: Inhibition of CDK2/Cyclin E (unknown origin) using histone H1 as substrate preincubated for 20 mins followed by 33P-ATP addition and measured after 2 hrs by filter binding method; format: protein-complex assay
CDK2/Cyclin O = CDK2/Cyclin O (Homo sapiens, UniProt P22674+P24941); test: Inhibition of CDK2/Cyclin-O (unknown origin) using histone H1 as substrate preincubated for 20 mins followed by 33P-ATP addition and measured after 2 hrs by filter binding method; format: protein-complex assay
MCF7 = test: Antiproliferative activity against human MCF7 cells assessed as reduction in cell viability up to 200 uM after 72 hrs by alamarBlue assay; format: functional, cell-based; details: dose microM <=200, time 72.0 hrs
How it was run: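 MCF-7 cells seeded at 5000 per well and incubated overnight at 37 °C, 5% CO₂, then exposed to 8 concentrations from 0.00256 μM to 200 μM for 72 h. alamarBlue was then added and incubated 90 min at 37 °C. Proliferating cells were read by fluorescence (ex 530 nm, em 590 nm). Staurosporine served as positive control.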

[4] = target: Cyclin-dependent kinase 2 (Homo sapiens, UniProt P24941); test: Binding affinity to T7-tagged CDK2 (unknown origin) expressed in bacteriophage infected Escherichia coli BL21 incubated for 1 hr by magnetic beads based qPCR anlaysis
[5] = target: Heat shock protein HSP90 (Homo sapiens) (UniProt P07900+P08238); test: Inhibition of HSP90 (unknown origin); format: protein assay
[6] = Apparent permeability across apical to basolateral side in MDCK cells at 1 uM after 2 hrs by LC-MS/MS analysis; format: ADME, cell-based, Canis lupus familiaris; details: dog; how it was run: as §1
[7] = Apparent permeability across basolateral to apical side in MDCK cells at 1 uM after 2 hrs by LC-MS/MS analysis; format: ADME, cell-based, Canis lupus familiaris; details: dog; how it was run: as §1
[8] = Efflux ratio of apparent permeability across basolateral to apical side over apical to basolateral side in MDCK cells at 1 uM after 2 hrs by LC-MS/MS analysis; format: ADME, cell-based, Canis lupus familiaris; details: dog
How it was run: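 MDCK monolayers washed twice with pre-warmed HBSS (10 mM HEPES, pH 7.4) and equilibrated 30 min at 37 °C. 1 μM working solution (0.5% DMSO final) added to apical or basolateral donor side, 37 °C for 2 h, run in duplicate. Donor and receiver samples quenched in cold methanol with internal standards and quantified by LC-MS/MS. Monolayer integrity checked by Lucifer Yellow (100 μM) leakage.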

[9] = target: CDK1/Cyclin A (Homo sapiens) (UniProt P06493+P20248); test: Inhibition of CDK1/CyclinA (unknown origin) at 1 uM using histone H1 as substrate preincubated for 20 mins followed by 33P-ATP addition and measured after 2 hrs by filter binding method; format: protein-complex assay
Sequence of CDK1/Cyclin A (Homo sapiens) (P06493 whole entry, looked up): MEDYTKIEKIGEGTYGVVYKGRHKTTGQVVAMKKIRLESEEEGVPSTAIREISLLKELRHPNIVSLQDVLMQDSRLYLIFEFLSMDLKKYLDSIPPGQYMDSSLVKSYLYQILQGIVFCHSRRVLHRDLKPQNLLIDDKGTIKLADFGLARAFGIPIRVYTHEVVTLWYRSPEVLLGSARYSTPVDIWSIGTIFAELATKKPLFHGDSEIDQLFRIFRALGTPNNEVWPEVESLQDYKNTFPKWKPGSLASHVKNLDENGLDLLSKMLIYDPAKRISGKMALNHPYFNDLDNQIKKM
Sequence of CDK1/Cyclin A (Homo sapiens) (P20248 whole entry, looked up): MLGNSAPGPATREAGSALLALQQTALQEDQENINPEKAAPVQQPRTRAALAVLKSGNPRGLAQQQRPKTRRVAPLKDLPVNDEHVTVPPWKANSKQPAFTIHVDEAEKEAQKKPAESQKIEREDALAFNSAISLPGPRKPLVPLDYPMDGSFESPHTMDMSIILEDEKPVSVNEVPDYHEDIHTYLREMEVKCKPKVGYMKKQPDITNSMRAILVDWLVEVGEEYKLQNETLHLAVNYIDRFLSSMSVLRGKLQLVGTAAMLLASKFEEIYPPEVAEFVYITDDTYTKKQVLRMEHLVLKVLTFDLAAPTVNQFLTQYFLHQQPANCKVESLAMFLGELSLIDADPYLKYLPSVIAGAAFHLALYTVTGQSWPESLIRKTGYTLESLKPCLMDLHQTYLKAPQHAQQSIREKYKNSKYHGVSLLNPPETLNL
How it was run: (§2)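 Radiometric filter-binding kinase assay at 10 μM ATP in pH 7.5 HEPES buffer with MgCl₂, EGTA, Brij35, BSA, Na₃VO₄, DTT and 1% DMSO. Compound was preincubated with kinase for 20 min at rt, then ³³P-ATP was added and the reaction ran 2 h at rt. Substrate was histone H1 at 20 μM, except myelin basic protein at 20 μM for CDK7/cyclin H and a peptide at 20 μM for CDK9/cyclin T1. Single dose, in duplicate.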

[10] = target: Cyclin-dependent kinase 1/cyclin B1 (Homo sapiens) (UniProt P06493+P14635); test: Inhibition of CDK1/Cyclin B (unknown origin) at 1 uM using histone H1 as substrate preincubated for 20 mins followed by 33P-ATP addition and measured after 2 hrs by filter binding method; format: protein-complex assay; how it was run: as §2
Sequence of Cyclin-dependent kinase 1/cyclin B1 (Homo sapiens) (P06493 whole entry, looked up, the tested form may be a part): as the sequence (P06493 whole entry, looked up) above
Sequence of Cyclin-dependent kinase 1/cyclin B1 (Homo sapiens) (P14635 whole entry, looked up, the tested form may be a part): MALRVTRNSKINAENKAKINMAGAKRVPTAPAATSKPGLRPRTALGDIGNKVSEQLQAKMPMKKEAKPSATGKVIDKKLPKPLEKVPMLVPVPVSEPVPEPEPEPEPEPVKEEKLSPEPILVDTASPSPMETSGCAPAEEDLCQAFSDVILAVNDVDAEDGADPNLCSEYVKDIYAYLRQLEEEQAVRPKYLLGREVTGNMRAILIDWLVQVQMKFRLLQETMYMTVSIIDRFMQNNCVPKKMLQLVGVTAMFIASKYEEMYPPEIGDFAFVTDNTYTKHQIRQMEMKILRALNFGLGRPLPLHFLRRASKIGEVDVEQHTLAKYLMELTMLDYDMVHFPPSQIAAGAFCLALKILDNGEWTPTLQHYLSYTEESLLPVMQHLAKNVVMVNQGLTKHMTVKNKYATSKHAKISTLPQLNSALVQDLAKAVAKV

[11] = target: CDK2/Cyclin A2 (Homo sapiens) (UniProt P24941+P20248); test: Inhibition of human N-terminal GST-tagged CDK2 (1 to 298 residues)/Cyclin A (174 to 432 residues) expressed in Escherichia coli Turner (DE3) cells assessed as reduction in ADP formation at 1 uM using PKTPKKAKKL as substrate by resorufin dye based fluorescence assay
[12] = target: CDK2/Cyclin A1 (Homo sapiens) (UniProt P24941+P78396); test: Inhibition of CDK2/Cyclin A1 (unknown origin) at 1 uM using histone H1 as substrate preincubated for 20 mins followed by 33P-ATP addition and measured after 2 hrs by filter binding method; format: protein-complex assay; how it was run: as §2
[13] = target: Cyclin-dependent kinase 2/cyclin E1 (Homo sapiens) (UniProt P24864+P24941); test: Inhibition of CDK1/Cyclin E (unknown origin) at 1 uM using histone H1 as substrate preincubated for 20 mins followed by 33P-ATP addition and measured after 2 hrs by filter binding method; format: protein-complex assay; how it was run: as §2
[14] = target: CDK2/Cyclin O (Homo sapiens) (UniProt P24941+P22674); test: Inhibition of CDK1/Cyclin-O (unknown origin) at 1 uM using histone H1 as substrate preincubated for 20 mins followed by 33P-ATP addition and measured after 2 hrs by filter binding method; format: protein-complex assay; how it was run: as §2
[15] = target: CDK3/Cyclin E (Homo sapiens) (UniProt P24864+Q00526); test: Inhibition of CDK3/Cyclin E (unknown origin) at 1 uM using histone H1 as substrate preincubated for 20 mins followed by 33P-ATP addition and measured after 2 hrs by filter binding method; format: protein-complex assay; how it was run: as §2
Sequence of CDK3/Cyclin E (Homo sapiens) (P24864 whole entry, looked up): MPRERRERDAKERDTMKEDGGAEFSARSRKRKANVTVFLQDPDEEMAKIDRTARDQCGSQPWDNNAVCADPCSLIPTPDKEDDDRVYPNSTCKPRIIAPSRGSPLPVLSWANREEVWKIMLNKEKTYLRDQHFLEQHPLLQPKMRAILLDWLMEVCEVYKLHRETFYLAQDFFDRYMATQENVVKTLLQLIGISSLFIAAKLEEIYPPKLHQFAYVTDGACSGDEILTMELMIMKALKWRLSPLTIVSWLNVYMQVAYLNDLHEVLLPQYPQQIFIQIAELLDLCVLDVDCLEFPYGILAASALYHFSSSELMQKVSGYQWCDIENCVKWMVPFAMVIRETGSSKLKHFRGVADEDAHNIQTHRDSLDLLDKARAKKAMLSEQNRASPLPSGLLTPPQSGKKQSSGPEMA
Sequence of CDK3/Cyclin E (Homo sapiens) (Q00526 whole entry, looked up): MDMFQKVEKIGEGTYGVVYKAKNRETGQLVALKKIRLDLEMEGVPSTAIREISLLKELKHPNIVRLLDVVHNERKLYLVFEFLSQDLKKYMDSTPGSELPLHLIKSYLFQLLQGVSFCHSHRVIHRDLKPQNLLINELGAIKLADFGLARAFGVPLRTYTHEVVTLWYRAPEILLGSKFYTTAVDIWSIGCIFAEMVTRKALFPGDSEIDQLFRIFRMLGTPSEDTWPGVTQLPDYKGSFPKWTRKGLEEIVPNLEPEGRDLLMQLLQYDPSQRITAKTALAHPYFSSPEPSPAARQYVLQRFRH

[16] = target: Cyclin-dependent kinase 4/cyclin D1 (Homo sapiens) (UniProt P11802+P24385); test: Inhibition of CDK4/Cyclin D1 (unknown origin) at 1 uM using RB protein as substrate preincubated for 20 mins followed by 33P-ATP addition and measured after 2 hrs by filter binding method; format: protein-complex assay
How it was run: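 Radiometric filter-binding assay of CDK4/cyclin D1 using RB protein at 3 μM and ATP at 10 μM in pH 7.5 HEPES buffer with 1% DMSO. Compound was preincubated for 20 min at rt, then ³³P-ATP was added and the reaction ran 2 h at rt, with spotting on P81 paper. Single dose, in duplicate.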

[17] = target: Cyclin-dependent kinase 5/CDK5 activator 1 (Homo sapiens) (UniProt Q00535+Q15078); test: Inhibition of CDK5/p25 (unknown origin) at 1 uM using histone H1 as substrate preincubated for 20 mins followed by 33P-ATP addition and measured after 2 hrs by filter binding method; format: protein-complex assay; how it was run: as §2
Sequence of Cyclin-dependent kinase 5/CDK5 activator 1 (Homo sapiens) (Q00535 whole entry): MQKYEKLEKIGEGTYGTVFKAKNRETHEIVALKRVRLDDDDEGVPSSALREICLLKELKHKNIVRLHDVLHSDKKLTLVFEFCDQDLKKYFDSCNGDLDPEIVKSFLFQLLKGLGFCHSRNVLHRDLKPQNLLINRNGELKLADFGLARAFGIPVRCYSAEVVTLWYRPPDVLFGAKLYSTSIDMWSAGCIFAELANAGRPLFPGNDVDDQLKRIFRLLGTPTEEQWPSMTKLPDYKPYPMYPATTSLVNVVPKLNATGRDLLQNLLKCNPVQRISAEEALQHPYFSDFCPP
Sequence of Cyclin-dependent kinase 5/CDK5 activator 1 (Homo sapiens) (Q15078 99-307 partner limits assumed): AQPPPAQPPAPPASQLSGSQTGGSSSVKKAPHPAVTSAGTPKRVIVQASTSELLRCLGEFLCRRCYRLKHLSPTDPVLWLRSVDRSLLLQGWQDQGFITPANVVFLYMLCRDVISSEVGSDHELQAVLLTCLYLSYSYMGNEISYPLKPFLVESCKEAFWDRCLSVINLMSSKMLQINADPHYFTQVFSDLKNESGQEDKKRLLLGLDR

[18] = target: Cyclin-dependent kinase 7/ cyclin H (Homo sapiens) (UniProt P51946+P50613); test: Inhibition of CDK7/Cyclin H (unknown origin) at 1 uM using myelin basic protein as substrate preincubated for 20 mins followed by 33P-ATP addition and measured after 2 hrs by filter binding method; format: protein-complex assay; how it was run: as §2
Homo sapiens = species: Homo sapiens; test: Inhibition of CDK9/Cyclin T1 (unknown origin) at 1 uM using KTFCGTPEYLAPEVRREPRILSEEEQEMFRDFDYIAD as substrate preincubated for 20 mins followed by 33P-ATP addition and measured after 2 hrs by filter binding method; how it was run: as §2
[19] = target: CDK6/cyclin D1 (Homo sapiens) (UniProt P24385+Q00534); test: Inhibition of CDK6/Cyclin D1 (unknown origin) at 1 uM using RB protein as substrate preincubated for 20 mins followed by 33P-ATP addition and measured after 2 hrs by filter binding method

| Compound | Drug recovery [1] | Drug recovery [2] | IC50 (CDK2/Cyclin A2) | IC50 (CDK2/Cyclin A1) | IC50 [3] | IC50 (CDK2/Cyclin O) | Activity (MCF7) | other results |
| --- | --- | --- | --- | --- | --- | --- | --- | --- |
| Cc1ccc(NC(=O)c2ccc(CN3CCN(C)CC3)cc2)cc1Nc1nccc(-c2cccnc2)n1 [IMATINIB] | 56.6% | 69.9% | – | – | – | – | – | – |
| Cc1nn(-c2nccs2)c2c1C(=O)CC(C)(C)C2Br (centres undefined) | – | – | 2200 nM | 24.3 nM | 2.3 nM | 33.1 nM | inactive | Kd [4]: 4800 nM |
| Cc1nn(-c2ccccn2)c2c1C(=O)CC(C)(C)C2Br (centres undefined) | 52.4% | 49.8% | 2600 nM | 134 nM | 27.4 nM | 108 nM | inactive | inhibition [5]: inactive; Papp A→B at 2 h, 1 µM [6]: 20.1 ×10⁻⁶ cm/s; Papp B→A at 2 h, 1 µM [7]: 9.52 ×10⁻⁶ cm/s; Ratio [8]: 0.47 |
| Cc1nn(-c2ccccn2)c2c1C(=O)CC(C)C2Br (cis isomer) | – | – | – | – | – | – | – | inhibition [9]: inactive; inhibition [10]: inactive; inhibition [11]: inactive; inhibition [12]: inactive; inhibition [13]: inactive; inhibition [14]: inactive; inhibition [15]: inactive; inhibition [16]: inactive; inhibition [17]: inactive; inhibition [18]: inactive; inhibition (Homo sapiens): inactive; inhibition [19]: inactive |
| COCCc1ccc(OCC(O)CNC(C)C)cc1 (centres undefined) [METOPROLOL] | 90.7% | 90.4% | – | – | – | – | – | Papp A→B at 2 h, 1 µM [6]: 26.9 ×10⁻⁶ cm/s; Papp B→A at 2 h, 1 µM [7]: 21.2 ×10⁻⁶ cm/s; Ratio [8]: 0.79 |
| C[C@H]1O[C@@H](O[C@H]2[C@@H](O)C[C@H](O[C@H]3[C@@H](O)C[C@H](O[C@H]4CC[C@@]5(C)[C@H](CC[C@@H]6[C@@H]5C[C@@H](O)[C@]5(C)[C@@H](C7=CC(=O)OC7)CC[C@]65O)C4)O[C@@H]3C)O[C@@H]2C)C[C@H](O)[C@@H]1O [DIGOXIN] | 77.1% | 83.7% | – | – | – | – | – | – |
| Cc1nn(-c2ccncn2)c2c1C(=O)CC(C)(C)C2Br (centres undefined) | – | – | 1500 nM | 46.4 nM | 8.9 nM | 41.6 nM | inactive | Kd [4]: 4500 nM |
